Assay results taken from ChEMBL document CHEMBL2440101, “Total syntheses and cytotoxicity of kealiiquinone, 2-deoxy-2-aminokealiiquinone and analogs” (Bioorg Med Chem Lett, 2013).

Test system: MCF7
Assay: Cytotoxicity against human MCF7 cells after 96 hrs by MTT assay
Assay type: functional, cell-based
Conditions: MCF7, 96 h
In short: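 MCF7 breast cancer cells; MTT growth assay with cisplatin as positive control. IC50 taken from cytotoxicity (concentration-response) plots and reported with SEM.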

Row | Compound | IC50
1 | COC1=C(OC)C(=O)c2c(cc3c([nH]c(=O)n3C)c2-c2ccc(OC)cc2)C1=O | 91.9 µM
2 | COC1=C(OC)C(=O)c2c(cc3c(nc(N)n3C)c2-c2ccc(OC)cc2)C1=O | 43.8 µM
3 | COc1ccc(-c2c3cc(OC)c(OC)cc3cc3c2nc(N)n3C)cc1 | 28.8 µM
4 | COc1ccc(-c2c3nc(N)n(C)c3cc3cc(OC)c(OC)c(OC)c23)cc1 | > 100 µM
5 | COc1ccc(-c2c3cc(OCc4ccccc4)c(OC)cc3cc3c2ncn3C)cc1 | 92 µM
6 | COc1ccc(-c2c3cc(OC)c(OC)cc3cc3c2ncn3C)cc1 | 28 µM
7 | COc1ccc(-c2c3ncn(C)c3cc3cc(OC)c(OC)c(OC)c23)cc1 | 99.8 µM
8 | COC1=C(OC)C(=O)c2c(cc3c(ncn3C)c2-c2ccc(OC)cc2)C1=O | 41.1 µM
9 | COc1ccc(-c2c3[nH]c(=O)n(C)c3cc3cc(OC)c(OC)c(OC)c23)cc1 | 29.9 µM
10 | COc1ccc(-c2c3cc(OC)c(OC)c(OC)c3cc3c2nc(N)n3C)cc1 | 22.7 µM
11 | COc1ccc(-c2c3cc(OC)c(OC)c(OC)c3cc3c2ncn3C)cc1 | 68.2 µM
12 | COc1ccc(-c2c3cc(O)c(OC)cc3cc3c2ncn3C)cc1 | > 100 µM
13 | COc1ccc(-c2c3cc(O)c(OC)cc3cc3c2[nH]c(=N)n3C)cc1 [KEALIININE A] | 23.4 µM
